Results: ChEMBL document CHEMBL1177862, “Novel effects of glycyrrhetinic acid on the central nervous system tumorigenic progenitor cells: induction of actin disruption and tumor cell-selective toxicity” (Eur J Med Chem, 2010)
Counter-ions that a name gives are not always drawn.

Tests used:
[1] = Antiproliferative activity against mouse SFME cells after 24 hrs by MTT assay; format: cell-based
Outline: (§1)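 Cells were kept in DME/F-12 with insulin, transferrin and EGF on fibronectin-coated dishes at 37 C in 20% O2/5% CO2. They were seeded at 1 x 10^4 cells/well and dosed at half confluency for 24 h. Cell number was read by MTT. Runs were in triplicate, repeated at least three times, as mean SD. IC50 was derived from concentration-response data.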

[2] = Antiproliferative activity against mouse r/m HM-SFME-1 cells after 24 hrs by MTT assay; format: functional, cell-based; outline: as §1
[3] = Antiproliferative activity against mouse r/m HM-SFME-1 cells at 10 uM after 24 hrs by MTT assay; format: functional; outline: as §1
[4] = Induction of F-actin disruption in mouse SFME cells assessed as F-actin extension at IC50 after 8 hrs by confocal laser scanning microscopy; format: functional, cell-based
Outline: (§2)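 After 8 h treatment, cells were fixed in 3.7% formaldehyde/PBS and permeabilized with 0.1% Triton X-100. F-actin was labeled with rhodamine-phalloidin. Slides were mounted in anti-fade medium and imaged by confocal laser scanning or fluorescence microscopy for peripheral F-actin extensions and lamellipodia.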

[5] = Induction of F-actin disruption in mouse r/m HM-SFME-1 cells assessed as disappearance of F-actin extension at IC50 after 8 hrs by confocal laser scanning microscopy; format: functional, cell-based; outline: as §2
[6] = Down regulation of beta-actin protein expression in mouse r/m HM-SFME-1 cells at IC50 after 8 hrs by Western blotting; format: functional, cell-based
Outline: (§3)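 They were run on SDS-PAGE, blotted to nitrocellulose and probed with mouse monoclonal anti-beta-actin, then AP-conjugated anti-mouse IgG1. GAPDH was the loading control. Bands were quantified by densitometry. Values are from at least 3 experiments, Student's t-test.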

[7] = Down regulation of beta-actin protein expression in mouse SFME cells at IC50 after 8 hrs by Western blotting; format: functional, cell-based; outline: as §3

SMILES	IC50 [1] [µM]	IC50 [2] [µM]	inhibition at 10 µM [3] [%]	IC50 [4]	IC50 [5]	IC50 [6]	IC50 [7]
Nc1ccn([C@@H]2O[C@H](CO)[C@@H](O)[C@@H]2O)c(=O)n1 [CYTARABINE]	0.8	33.3	–	–	–	–	–
COc1cccc2c1C(=O)c1c(O)c3c(c(O)c1C2=O)C[C@@](O)(C(=O)CO)C[C@@H]3O[C@H]1C[C@H](N)[C@H](O)[C@H](C)O1 [DOXORUBICIN HYDROCHLORIDE]	0.8	64	–	–	–	–	–
CC1(C)[C@@H](O)CC[C@]2(C)[C@H]3C(=O)C=C4[C@@H]5C[C@@](C)(C(=O)O)CC[C@]5(C)CC[C@@]4(C)[C@]3(C)CC[C@@H]12 [ENOXOLONE]	18	7.3	> 80	Not Active	Active	Active	Not Active
COc1cc([C@@H]2c3cc4c(cc3[C@@H](O[C@@H]3O[C@@H]5CO[C@@H](C)O[C@H]5[C@H](O)[C@H]3O)[C@H]3COC(=O)[C@H]23)OCO4)cc(OC)c1O [ETOPOSIDE]	0.5	9	–	–	–	–	–
O=c1[nH]cc(F)c(=O)[nH]1 [FLUOROURACIL]	3.2	48.5	–	–	–	–	–
